In ChEMBL document CHEMBL1821639, “Exploring Left-Hand-Side substitutions in the benzoxazinone series of 4-amino-piperidine bacterial type IIa topoisomerase inhibitors” (Bioorg Med Chem Lett, 2011):
Converted amounts (≈) assume the structure as drawn.

How the values were obtained:
[1] = tested on: Escherichia coli; test: Antibacterial activity against TolC-deficient Escherichia coli after 24 hrs by CLSI method; type: functional
Outline: (§1)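 Broth dilution per CLSI; compounds in DMSO, 10 doubling dilutions. Organisms grown overnight on agar, suspended in suitable liquid medium to 0.5 McFarland, then diluted 1 in 10 for final inoculum.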

[2] = tested on: Escherichia coli; test: Antibacterial activity against Escherichia coli after 24 hrs by CLSI method; type: functional; outline: as §1
[3] = Inhibition of ParC in reconstituted Escherichia coli ParC/ParE assessed as ParE ATPase activity after 24 hrs by ammonium molybdate/malachite green method
[4] = tested on: Streptococcus pyogenes; test: Antibacterial activity against Streptococcus pyogenes after 24 hrs by CLSI method; type: functional; outline: as §1
[5] = tested on: Staphylococcus aureus; test: Antibacterial activity against Staphylococcus aureus after 24 hrs by CLSI method; type: functional; outline: as §1
[6] = tested on: Streptococcus pneumoniae; test: Antibacterial activity against Streptococcus pneumoniae after 24 hrs by CLSI method; type: functional; outline: as §1
[7] = tested on: Pseudomonas aeruginosa; test: Antibacterial activity against Pseudomonas aeruginosa after 24 hrs by CLSI method; type: functional; outline: as §1
[8] = Lipophilicity, log D of the compound by shake flask method using LC-MS analysis; type: physicochemical; details: octanol/water
Outline: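 Shake-flask partitioning, experimental, with LC–MS quantitation.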

[9] = tested on: Klebsiella pneumoniae; test: Antibacterial activity against Klebsiella pneumoniae after 24 hrs by CLSI method; type: functional; outline: as §1
[10] = target: Voltage-gated inwardly rectifying potassium channel KCNH2 (Homo sapiens, UniProt Q12809); test: Inhibition of human ERG by electrophysiological assay
[11] = tested on: Moraxella catarrhalis; test: Antibacterial activity against Moraxella catarrhalis after 24 hrs by CLSI method; type: functional; outline: as §1
[12] = tested on: Haemophilus influenzae; test: Antibacterial activity against Haemophilus influenzae after 24 hrs by CLSI method; type: functional; outline: as §1
[13] = Inhibition of Escherichia coli DNA gyrase supercoiling activity

Voltage-gated inwardly rectifying potassium channel KCNH2, sequence (Q12809 whole entry): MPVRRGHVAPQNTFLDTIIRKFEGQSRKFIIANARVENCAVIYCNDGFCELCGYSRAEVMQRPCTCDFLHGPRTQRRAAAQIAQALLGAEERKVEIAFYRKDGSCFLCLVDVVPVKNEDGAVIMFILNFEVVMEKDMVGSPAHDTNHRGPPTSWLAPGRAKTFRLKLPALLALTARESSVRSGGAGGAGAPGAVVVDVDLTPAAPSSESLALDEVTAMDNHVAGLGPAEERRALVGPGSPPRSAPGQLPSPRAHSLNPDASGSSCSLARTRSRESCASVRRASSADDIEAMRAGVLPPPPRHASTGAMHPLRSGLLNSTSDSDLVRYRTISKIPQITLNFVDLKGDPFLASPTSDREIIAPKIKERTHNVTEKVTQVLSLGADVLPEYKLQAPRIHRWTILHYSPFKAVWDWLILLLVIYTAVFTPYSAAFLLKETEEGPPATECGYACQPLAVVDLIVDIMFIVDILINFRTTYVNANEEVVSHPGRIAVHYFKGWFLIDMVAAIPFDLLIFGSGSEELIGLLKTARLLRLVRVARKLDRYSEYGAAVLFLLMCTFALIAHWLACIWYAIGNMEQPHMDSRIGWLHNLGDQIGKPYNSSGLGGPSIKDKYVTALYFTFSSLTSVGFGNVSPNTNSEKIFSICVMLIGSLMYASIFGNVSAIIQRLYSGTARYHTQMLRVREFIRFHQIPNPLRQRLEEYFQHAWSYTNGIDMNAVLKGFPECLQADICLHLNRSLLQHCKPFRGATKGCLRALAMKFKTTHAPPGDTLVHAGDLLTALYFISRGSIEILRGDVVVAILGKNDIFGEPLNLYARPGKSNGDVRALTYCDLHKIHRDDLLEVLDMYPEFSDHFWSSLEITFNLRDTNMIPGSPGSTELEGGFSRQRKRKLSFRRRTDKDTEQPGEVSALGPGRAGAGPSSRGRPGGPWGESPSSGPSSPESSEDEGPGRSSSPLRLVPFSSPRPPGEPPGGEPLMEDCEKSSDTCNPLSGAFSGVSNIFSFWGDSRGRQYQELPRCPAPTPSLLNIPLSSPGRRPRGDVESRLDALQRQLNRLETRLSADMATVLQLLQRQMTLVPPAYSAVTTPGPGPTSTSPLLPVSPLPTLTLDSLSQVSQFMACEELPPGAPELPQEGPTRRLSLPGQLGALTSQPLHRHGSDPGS

Row | SMILES | MIC [1] [µM] | MIC [2] [µM] | IC50 [3] [nM] | MIC [4] [µM] | MIC [5] [µM] | MIC [6] [µM] | MIC [7] [µM] | logD [8] | MIC [9] [µM] | IC50 [10] [nM] | MIC [11] [µM] | MIC [12] [µM] | IC50 [13] [nM]
1 | O=C1COc2ccc(CNC3CCN(CCN4C(=O)COc5ccc(-n6cnnn6)cc54)CC3)nc2N1 | > 10.9 | > 10.9 | 353 | > 10.9 | > 10.9 | > 10.9 | > 10.9 | -0.8 | > 10.9 | > 100000 | > 10.9 | > 10.9 | –
2 | CC(O)c1ccc2c(c1)N(CCN1CCC(NCc3ccc4c(n3)NC(=O)CO4)CC1)C(=O)CO2 (configuration not stated) | 1.1 (≈ 0.53 µg/mL) | > 16.6 | – | > 16.6 | > 16.6 | > 16.6 | > 16.6 | 0.3 | > 16.6 | – | > 16.6 | 4.2 (≈ 2.02 µg/mL) | –
3 | O=C1COc2ccc(CNC3CCN(CCN4C(=O)COc5ccc(O)cc54)CC3)nc2N1 | 0.1 (≈ 0.0453 µg/mL) | 4.4 (≈ 2 µg/mL) | 36 | 1.1 (≈ 0.499 µg/mL) | 17.7 (≈ 8.03 µg/mL) | 8.8 (≈ 3.99 µg/mL) | 17.7 (≈ 8.03 µg/mL) | 0.5 | > 17.7 | – | 0.1 (≈ 0.0453 µg/mL) | 0.3 (≈ 0.136 µg/mL) | –
4 | O=C1COc2ccc(CNC3CCN(CCN4C(=O)COc5ccc(Br)cc54)CC3)nc2N1 | < 0.02 | 0.5 (≈ 0.258 µg/mL) | 18 | – | 0.1 (≈ 0.0516 µg/mL) | 0.3 (≈ 0.155 µg/mL) | 7.7 (≈ 3.98 µg/mL) | 1.4 | 3.9 (≈ 2.01 µg/mL) | – | < 0.015 | 0.1 (≈ 0.0516 µg/mL) | –
5 | O=C1COc2ccc(CNC3CCN(CCN4C(=O)COc5ccc(NC(=O)C(F)(F)F)cc54)CC3)nc2N1 | 8.1 (≈ 4.44 µg/mL) | > 16.1 | – | > 16.1 | > 16.1 | > 16.1 | > 16.1 | 0.2 | > 16.1 | > 100000 | 16.1 (≈ 8.83 µg/mL) | 16.1 (≈ 8.83 µg/mL) | –
6 | O=C1COc2ccc(CNC3CCN(CCN4C(=O)COc5ccc(C(=O)O)cc54)CC3)nc2N1 | > 12.7 | > 13.5 | 4680 | > 13.5 | > 13.5 | > 13.5 | > 13.5 | -1.6 | > 13.5 | – | > 13.5 | > 13.5 | –
7 | COC(=O)c1ccc2c(c1)N(CCN1CCC(NCc3ccc4c(n3)NC(=O)CO4)CC1)C(=O)CO2 | 0.1 (≈ 0.0496 µg/mL) | 4 (≈ 1.98 µg/mL) | 78 | 2 (≈ 0.991 µg/mL) | 1 (≈ 0.496 µg/mL) | 8.1 (≈ 4.01 µg/mL) | > 16.1 | 0.8 | 16.1 (≈ 7.98 µg/mL) | – | 0.1 (≈ 0.0496 µg/mL) | 0.5 (≈ 0.248 µg/mL) | –
8 | CN(C)S(=O)(=O)c1ccc2c(c1)N(CCN1CCC(NCc3ccc4c(n3)NC(=O)CO4)CC1)C(=O)CO2 | 7.3 (≈ 3.98 µg/mL) | > 14.6 | – | > 14.6 | > 14.6 | > 14.6 | > 14.6 | 0.2 | – | – | > 14.6 | 14.7 (≈ 8.01 µg/mL) | –
9 | CS(=O)(=O)c1ccc2c(c1)N(CCN1CCC(NCc3ccc4c(n3)NC(=O)CO4)CC1)C(=O)CO2 | 1 (≈ 0.516 µg/mL) | > 15.5 | – | 15.5 (≈ 7.99 µg/mL) | > 15.5 | 15.5 (≈ 7.99 µg/mL) | > 15.5 | -0.5 | – | – | 3.9 (≈ 2.01 µg/mL) | 3.9 (≈ 2.01 µg/mL) | –
10 | O=C1COc2ccc(CNC3CCN(CCN4C(=O)COc5ccc([N+](=O)[O-])cc54)CC3)nc2N1 | < 0.02 | 0.5 (≈ 0.241 µg/mL) | – | 0.3 (≈ 0.145 µg/mL) | 0.3 (≈ 0.145 µg/mL) | 0.5 (≈ 0.241 µg/mL) | 5.9 (≈ 2.85 µg/mL) | – | – | – | – | 0.1 (≈ 0.0482 µg/mL) | –
11 | CCS(=O)(=O)c1ccc2c(c1)N(CCN1CCC(NCc3ccc4c(n3)NC(=O)CO4)CC1)C(=O)CO2 | 1.9 (≈ 1.01 µg/mL) | > 15.1 | – | 15.1 (≈ 8 µg/mL) | > 15.1 | > 15.1 | > 15.1 | -0.1 | – | – | 7.6 (≈ 4.03 µg/mL) | 7.6 (≈ 4.03 µg/mL) | –
12 | O=C1COc2ccc(CNC3CCN(CCN4C(=O)COc5ccc(OC(F)(F)F)cc54)CC3)nc2N1 | 0.1 (≈ 0.0521 µg/mL) | 3.8 (≈ 1.98 µg/mL) | – | 1 (≈ 0.521 µg/mL) | 1 (≈ 0.521 µg/mL) | 1 (≈ 0.521 µg/mL) | 15.3 (≈ 7.98 µg/mL) | 1.8 | – | – | 0.1 (≈ 0.0521 µg/mL) | 0.1 (≈ 0.0521 µg/mL) | –
13 | CC(=O)c1ccc2c(c1)N(CCN1CCC(NCc3ccc4c(n3)NC(=O)CO4)CC1)C(=O)CO2 | 0.1 (≈ 0.048 µg/mL) | 2.1 (≈ 1.01 µg/mL) | – | 1 (≈ 0.48 µg/mL) | 1 (≈ 0.48 µg/mL) | 2.1 (≈ 1.01 µg/mL) | 16.7 (≈ 8.01 µg/mL) | 0.4 | – | – | 0.3 (≈ 0.144 µg/mL) | 0.3 (≈ 0.144 µg/mL) | –
14 | N#Cc1ccc2c(c1)N(CCN1CCC(NCc3ccc4c(n3)NC(=O)CO4)CC1)C(=O)CO2 | < 0.02 | 0.5 (≈ 0.231 µg/mL) | 36 | 0.3 (≈ 0.139 µg/mL) | 0.3 (≈ 0.139 µg/mL) | 0.8 (≈ 0.37 µg/mL) | 3.8 (≈ 1.76 µg/mL) | 0.2 | 4.3 (≈ 1.99 µg/mL) | – | – | 0.1 (≈ 0.0463 µg/mL) | 3.2
15 | O=C1COc2ccc(CNC3CCN(CCN4C(=O)COc5ccc(Cl)cc54)CC3)nc2N1 | < 0.02 | 0.5 (≈ 0.236 µg/mL) | 23 | 0.5 (≈ 0.236 µg/mL) | 0.3 (≈ 0.142 µg/mL) | 0.5 (≈ 0.236 µg/mL) | 4.2 (≈ 1.98 µg/mL) | 1.3 | – | – | 0.1 (≈ 0.0472 µg/mL) | 0.1 (≈ 0.0472 µg/mL) | –
16 | O=C1COc2ccc(CNC3CCN(CCN4C(=O)COc5ccc(F)cc54)CC3)nc2N1 | 0.1 (≈ 0.0455 µg/mL) | 0.6 (≈ 0.273 µg/mL) | – | 0.5 (≈ 0.228 µg/mL) | 0.6 (≈ 0.273 µg/mL) | 1.1 (≈ 0.501 µg/mL) | 6.2 (≈ 2.82 µg/mL) | 0.9 | – | – | – | 0.1 (≈ 0.0455 µg/mL) | –
17 | COc1ccc2c(c1)N(CCN1CCC(NCc3ccc4c(n3)NC(=O)CO4)CC1)C(=O)CO2 | 0.1 (≈ 0.0468 µg/mL) | 0.5 (≈ 0.234 µg/mL) | – | – | 0.3 (≈ 0.14 µg/mL) | 1.1 (≈ 0.514 µg/mL) | 8.6 (≈ 4.02 µg/mL) | 0.9 | – | – | 0.1 (≈ 0.0468 µg/mL) | 0.1 (≈ 0.0468 µg/mL) | 5
18 | O=C1COc2ccc(CNC3CCN(CCN4C(=O)COc5ccc(-c6ccco6)cc54)CC3)nc2N1 | 0.06 (≈ 0.0302 µg/mL) | 2 (≈ 1.01 µg/mL) | 18 | 2 (≈ 1.01 µg/mL) | 0.5 (≈ 0.252 µg/mL) | 0.5 (≈ 0.252 µg/mL) | 15.9 (≈ 8.01 µg/mL) | 2.2 | 15.9 (≈ 8.01 µg/mL) | – | 0.06 (≈ 0.0302 µg/mL) | 0.3 (≈ 0.151 µg/mL) | –
